# Measured values from ChEMBL document CHEMBL3608281, “Synthesis and biological evaluation of novel 3,9-substituted β-carboline derivatives as anticancer agents” (Bioorg Med Chem Lett, 2015).
# Activity calls are given as the source filed them. The rule behind the calls is not given here.
# Assays:
# COLO 205 = experiment: Cytotoxicity against human COLO205 cells incubated for 48 hrs by MTT assay; format: functional, cell-based; conditions: COLO 205, 48 h
# Method in brief: (§1)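 Human tumour lines (HL-60 leukemia, Hep3B liver, H460 lung, A498 renal, COLO205 colon, 2774 and SK-OV-3 ovarian) and normal Detroit 551 skin fibroblasts were exposed to a range of concentrations for 48 h. IC50 is the concentration giving 50% proliferation inhibition, as the mean of three independent determinations.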
# [1] = Cytotoxicity against human H460 cells incubated for 48 hrs by MTT assay; format: functional, cell-based; conditions: NCI-H460, 48 h; method in brief: as §1
# HL-60 [2] = experiment: Cytotoxicity against human HL60 cells incubated for 48 hrs by MTT assay; format: functional, cell-based; conditions: HL-60, 48 h; method in brief: as §1
# Detroit 551 = experiment: Cytotoxicity against human Detroit 551 cells incubated for 48 hrs by MTT assay; format: cell-based; conditions: Detroit 551, 48 h; method in brief: as §1
# SK-OV-3 = experiment: Cytotoxicity against human SKOV3 cells incubated for 48 hrs by MTT assay; format: functional, cell-based; conditions: SK-OV-3, 48 h; method in brief: as §1
# [3] = Cytotoxicity against human Hep3B cells incubated for 48 hrs by MTT assay; format: functional, cell-based, Hep 3B2; method in brief: as §1
# A498 = experiment: Cytotoxicity against human A498 cells incubated for 48 hrs by MTT assay; format: functional, cell-based; conditions: A498, 48 h
# [4] = Cytotoxicity against human 2774 cells incubated for 48 hrs by MTT assay; format: functional, cell-based; method in brief: as §1
# HL-60 [5] = experiment: Induction of cell cycle arrest in human HL60 cells assessed as accumulation at G0/G1 phase at 10 uM incubated for 48 hrs by propidium iodide staining based flow cytometry (reference value: 39.51%); format: functional
# HL-60 [6] = experiment: Induction of cell cycle arrest in human HL60 cells assessed as accumulation at subG1 phase at 1 uM incubated for 48 hrs by propidium iodide staining based flow cytometry (reference value: 2.5%); format: functional
# HL-60 [7] = experiment: Induction of cell cycle arrest in human HL60 cells assessed as accumulation at G0/G1 phase at 1 uM incubated for 48 hrs by propidium iodide staining based flow cytometry (reference value: 39.51%); format: functional
# HL-60 [8] = experiment: Induction of cell morphology changes in human HL60 cells assessed as induction of appearance apoptotic bodies at 5 uM incubated for 24 hrs by a phase-contrast microscopy; format: functional, cell-based
# Method in brief: (§2)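 HL-60 cells were treated at 1, 5 and 10 μM for 24 h and 48 h and examined microscopically for nuclear shrinkage and apoptotic bodies.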
# HL-60 [9] = experiment: Induction of cell morphology changes in human HL60 cells assessed as induction of nuclear shrinkage at 5 uM incubated for 24 hrs by a phase-contrast microscopy; format: functional, cell-based; method in brief: as §2
# HL-60 [10] = experiment: Induction of apoptosis in human HL60 cells assessed as induction of AIF protein release into cytosol at 5 uM incubated for 24 hrs and 48 hrs by Western blotting method; format: functional, cell-based
# HL-60 [11] = experiment: Induction of apoptosis in human HL60 cells assessed as early apoptotic cells level at 5 uM incubated for 24 hrs by annexin V/propidium iodide staining based flow cytometry (reference value: 0%); format: functional
# HL-60 [12] = experiment: Increase in DR4 protein expression in human HL60 cells at 5 uM incubated for 24 hrs and 48 hrs by Western blotting method; format: functional, cell-based
# Method in brief: (§3)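 HL-60 cells were exposed to 5 μM for 24 and 48 h. Lysates were immunoblotted for Fas, DR4, DR5, FasL, TRAIL, Bax, Bcl-2, caspase-9, caspase-3 and PARP (cleavage), with β-actin as loading control.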
# HL-60 [13] = experiment: Induction of apoptosis in human HL60 cells assessed as upregulation of caspase-3 protein expression at 5 uM incubated for 24 hrs and 48 hrs by Western blotting method; format: functional, cell-based; method in brief: as §3
# HL-60 [14] = experiment: Induction of apoptosis in human HL60 cells assessed as upregulation of caspase-9 protein expression at 5 uM incubated for 24 hrs and 48 hrs by Western blotting method; format: functional, cell-based; method in brief: as §3
# HL-60 [15] = experiment: Induction of cell cycle arrest in human HL60 cells assessed as accumulation at S phase at 1 uM incubated for 48 hrs by propidium iodide staining based flow cytometry (reference value: 43.72%); format: functional
# HL-60 [16] = experiment: Induction of apoptosis in human HL60 cells assessed as early apoptotic cells level at 5 uM incubated for 48 hrs by annexin V/propidium iodide staining based flow cytometry (reference value: 0%); format: functional
# HL-60 [17] = experiment: Induction of cell cycle arrest in human HL60 cells assessed as accumulation at S phase at 10 uM incubated for 48 hrs by propidium iodide staining based flow cytometry (reference value: 43.72%); format: functional
# HL-60 [18] = experiment: Induction of apoptosis in human HL60 cells assessed as induction of Apaf-1 protein release into cytosol at 5 uM incubated for 24 hrs and 48 hrs by Western blotting method; format: functional, cell-based
# HL-60 [19] = experiment: Increase in FasL protein expression in human HL60 cells at 5 uM incubated for 24 hrs and 48 hrs by Western blotting method; format: functional, cell-based; method in brief: as §3
# HL-60 [20] = experiment: Induction of apoptosis in human HL60 cells assessed as increase in Bax protein level at 5 uM incubated for 24 hrs and 48 hrs by Western blotting method; format: functional, cell-based; method in brief: as §3
# HL-60 [21] = experiment: Induction of cell cycle arrest in human HL60 cells assessed as accumulation at subG1 phase incubated for 48 hrs by propidium iodide staining based flow cytometry; format: functional
# HL-60 [22] = experiment: Increase in DR5 protein expression in human HL60 cells at 5 uM incubated for 24 hrs and 48 hrs by Western blotting method; format: functional, cell-based; method in brief: as §3
# HL-60 [23] = experiment: Induction of cell cycle arrest in human HL60 cells assessed as accumulation at G2/M phase at 1 uM incubated for 48 hrs by propidium iodide staining based flow cytometry (reference value: 16.77%); format: functional
# HL-60 [24] = experiment: Increase in Fas protein expression in human HL60 cells at 5 uM incubated for 24 hrs and 48 hrs by Western blotting method; format: functional, cell-based; method in brief: as §3
# HL-60 [25] = experiment: Induction of cell cycle arrest in human HL60 cells assessed as accumulation at G2/M phase at 5 uM incubated for 48 hrs by propidium iodide staining based flow cytometry (reference value: 16.77%); format: functional
# HL-60 [26] = experiment: Induction of cell cycle arrest in human HL60 cells assessed as accumulation at S phase at 5 uM incubated for 48 hrs by propidium iodide staining based flow cytometry (reference value: 43.72%); format: functional
# HL-60 [27] = experiment: Induction of cell cycle arrest in human HL60 cells assessed as accumulation at subG1 phase at 10 uM incubated for 48 hrs by propidium iodide staining based flow cytometry (reference value: 2.5%); format: functional
# HL-60 [28] = experiment: Induction of apoptosis in human HL60 cells assessed as induction of endonuclease-G protein release into cytosol at 5 uM incubated for 24 hrs and 48 hrs by Western blotting method; format: functional, cell-based
# HL-60 [29] = experiment: Induction of cell cycle arrest in human HL60 cells assessed as accumulation at G0/G1 phase at 5 uM incubated for 48 hrs by propidium iodide staining based flow cytometry (reference value: 39.51%); format: functional
# HL-60 [30] = experiment: Increase in TRAIL protein expression in human HL60 cells at 5 uM incubated for 24 hrs and 48 hrs by Western blotting method; format: functional, cell-based; method in brief: as §3
# HL-60 [31] = experiment: Induction of apoptosis in human HL60 cells assessed as late apoptotic cells level at 5 uM incubated for 48 hrs by annexin V/propidium iodide staining based flow cytometry (reference value: 0.4%); format: functional
# HL-60 [32] = experiment: Induction of apoptosis in human HL60 cells assessed as reduction in Bcl-2 protein level at 5 uM incubated for 24 hrs and 48 hrs by Western blotting method; format: functional, cell-based; method in brief: as §3
# HL-60 [33] = experiment: Induction of apoptosis in human HL60 cells assessed as induction of PARP cleavage at 5 uM incubated for 24 hrs and 48 hrs by Western blotting method; format: functional, cell-based; method in brief: as §3
# HL-60 [34] = experiment: Induction of cell cycle arrest in human HL60 cells assessed as accumulation at subG1 phase at 5 uM incubated for 48 hrs by propidium iodide staining based flow cytometry (reference value: 2.5%); format: functional
# HL-60 [35] = experiment: Induction of cell cycle arrest in human HL60 cells assessed as accumulation at G2/M phase at 10 uM incubated for 48 hrs by propidium iodide staining based flow cytometry (reference value: 16.77%); format: functional
# HL-60 [36] = experiment: Induction of apoptosis in human HL60 cells assessed as late apoptotic cells level at 5 uM incubated for 24 hrs by annexin V/propidium iodide staining based flow cytometry (reference value: 0.4%); format: functional
# HL-60 [37] = experiment: Induction of apoptosis in human HL60 cells assessed as induction of cytochrome-c protein release into cytosol at 5 uM incubated for 24 hrs and 48 hrs by Western blotting method; format: functional, cell-based
smiles,measurement,setting,value
CCOC(=O)c1cc2c3ccccc3n(Cc3ccc(OC)cc3)c2cn1,IC50,COLO 205,36.9 µM
same,IC50,[1],50 µM
same,IC50,HL-60 [2],39 µM
same,IC50,Detroit 551,50 µM
same,IC50,SK-OV-3,> 100 µM
same,IC50,[3],50 µM
same,IC50,A498,38.5 µM
same,IC50,[4],> 100 µM
CCOC(=O)c1cc2c(cn1)[nH]c1ccccc12,IC50,COLO 205,> 100 µM
same,IC50,[1],> 100 µM
same,IC50,HL-60 [2],> 100 µM
same,IC50,Detroit 551,> 100 µM
same,IC50,SK-OV-3,> 100 µM
same,IC50,[3],> 100 µM
same,IC50,A498,> 100 µM
same,IC50,[4],> 100 µM
CCOC(=O)c1cc2c3ccccc3n(Cc3cccc(OC)c3)c2cn1,IC50,COLO 205,26.7 µM
same,IC50,SK-OV-3,> 100 µM
same,IC50,A498,21.6 µM
same,IC50,[4],> 100 µM
CCOC(=O)c1cc2c3ccccc3n(Cc3cc(OC)cc(OC)c3)c2cn1,IC50,COLO 205,> 100 µM
same,IC50,[1],> 100 µM
same,IC50,HL-60 [2],> 100 µM
same,IC50,Detroit 551,> 100 µM
same,IC50,SK-OV-3,24.4 µM
same,IC50,[3],> 100 µM
same,IC50,A498,> 100 µM
same,IC50,[4],> 100 µM
CCOC(=O)c1cc2c3ccccc3n(Cc3ccc(Cl)cc3)c2cn1,IC50,COLO 205,> 100 µM
same,IC50,[1],> 100 µM
same,IC50,HL-60 [2],> 100 µM
same,IC50,Detroit 551,> 100 µM
same,IC50,SK-OV-3,2.9 µM
same,IC50,[3],> 100 µM
same,IC50,A498,> 100 µM
same,IC50,[4],16.4 µM
OCc1cc2c3ccccc3nc-2c[nH]1,IC50,COLO 205,> 100 µM
same,IC50,[1],> 100 µM
same,IC50,HL-60 [2],> 100 µM
same,IC50,Detroit 551,> 100 µM
same,IC50,SK-OV-3,> 100 µM
same,IC50,[3],> 100 µM
same,IC50,A498,> 100 µM
same,IC50,[4],> 100 µM
O=C(O)c1cc2c3ccccc3nc-2c[nH]1,IC50,COLO 205,49.6 µM
same,IC50,[1],70.5 µM
same,IC50,HL-60 [2],75 µM
same,IC50,Detroit 551,> 100 µM
same,IC50,SK-OV-3,> 100 µM
same,IC50,[3],75 µM
same,IC50,A498,> 100 µM
same,IC50,[4],> 100 µM
COc1ccccc1Cn1c2ccccc2c2cc(C(=O)O)ncc21,Activity,HL-60 [5],55.62%
same,IC50,COLO 205,32.5 µM
same,IC50,[1],8 µM
same,Activity,HL-60 [6],9.83%
same,Activity,HL-60 [7],34.67%
same,IC50,HL-60 [2],4 µM
same,Activity,HL-60 [8],Active
same,Activity,HL-60 [9],Active
same,Activity,HL-60 [10],Active
same,Activity,HL-60 [11],37.9%
same,Activity,HL-60 [12],inactive
same,Activity,HL-60 [13],Active
same,Activity,HL-60 [14],Active
same,Activity,HL-60 [15],49.22%
same,Activity,HL-60 [16],46.6%
same,IC50,Detroit 551,> 100 µM
same,Activity,HL-60 [17],39.4%
same,Activity,HL-60 [18],Active
same,Activity,HL-60 [19],inactive
same,Activity,HL-60 [20],Active
same,Activity,HL-60 [21],Dose-dependent effect
same,Activity,HL-60 [22],inactive
same,Activity,HL-60 [23],16.11%
same,Activity,HL-60 [24],inactive
same,Activity,HL-60 [25],12.42%
same,Activity,HL-60 [26],50.19%
same,Activity,HL-60 [27],17.79%
same,Activity,HL-60 [28],Active
same,Activity,HL-60 [29],37.39%
same,Activity,HL-60 [30],inactive
same,Activity,HL-60 [31],38.6%
same,Activity,HL-60 [32],Active
same,IC50,SK-OV-3,21.4 µM
same,Activity,HL-60 [33],Active
same,Activity,HL-60 [34],14.55%
same,Activity,HL-60 [35],4.98%
same,IC50,[3],6.7 µM
same,Activity,HL-60 [36],27.9%
same,IC50,A498,7.5 µM
same,Activity,HL-60 [37],Active
same,IC50,[4],12.6 µM
CCOC(=O)c1cc2c3ccccc3n(Cc3ccncc3)c2cn1,IC50,COLO 205,> 100 µM
same,IC50,SK-OV-3,> 100 µM
same,IC50,A498,> 100 µM
same,IC50,[4],> 100 µM
CCOC(=O)c1cc2c3ccccc3n(Cc3ccc(F)cc3)c2cn1,IC50,COLO 205,> 100 µM
same,IC50,[1],> 100 µM
same,IC50,HL-60 [2],> 100 µM
same,IC50,Detroit 551,> 100 µM
same,IC50,SK-OV-3,> 100 µM
same,IC50,[3],> 100 µM
same,IC50,A498,50.4 µM
same,IC50,[4],> 100 µM
